These results are taken from ChEMBL document CHEMBL1134462, “Toward a rational design of peptide inhibitors of ribonucleotide reductase: structure-function and modeling studies” (J Med Chem, 2001).

Assay [1] is described as follows: Relative dissociation constant evaluated against mouse Ribonucleotide Reductase (RR). The gist of the method:
(§1)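 Competition of free ligand with column-bound FTLDADF (Sepharose mixed ~60:40 with underivatized Sepharose) for mouse R1. mR1 (4.4 μM) premixed with ligand (typically 100 μM) in 50 mM Tris pH 8.5, 10 mM DTT, 100 μM dTTP, held 30 min on spin column, then centrifuged. Eluted R1 measured by Bradford assay, duplicates; Kd derived from elution versus no-ligand control, expressed relative to AcFTLDADF standard.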

Assay [2] in a line: Relative binding affinity evaluated against mouse Ribonucleotide Reductase (RR). In outline: as §1

`CC(=O)N[C@@H](Cc1ccccc1)C(=O)N[C@H](C(=O)N[C@@H](CC(C)C)C(=O)N[C@@H](CC(=O)O)C(=O)N[C@@H](C)C(=O)N[C@@H](CC(=O)O)C(=O)N[C@@H](Cc1ccc(Cl)cc1)C(=O)O)[C@H](C)O` yielded a Relative Kd in assay [1] of 3.1. The same compound had a Relative Ki in assay [2] of 3.2.
Taken in the same sequence, the figures for `CC(=O)N[C@@H](Cc1ccccc1)C(=O)N[C@H](C(=O)N[C@@H](CC(C)C)C(=O)N[C@@H](CC(=O)O)C(=O)N[C@@H](C)C(=O)N[C@@H](CC(=O)O)C(=O)N[C@@H](Cc1ccccc1)C(=O)O)[C@H](C)O` were 1 and 1.
